# Assay results from different studies.
# Lines come from different studies, so protocols differ.
# Target: Death-associated protein kinase 3 (DAPK3, Homo sapiens, UniProt O43293)
SMILES,read-out,mode,technique,tested at,quantity,value
O=c1[nH]c2ccccc2n1C1CCN(Cc2ccc(-c3[nH]c4cc5ncnc5cc4nc3-c3ccccc3)cc2)CC1,cell-free assay,,,0.5 µM,remaining signal,106%
COc1ncccc1-c1cnn2ccc(N3CCN(C(=O)OC(C)C)CC3)nc12,binding,,competition with immobilised ligand,1 µM,remaining binding,98%
Cn1cncc1[C@](O)(COc1ccc(C#N)cc1-c1ccc(OC(F)(F)F)cc1)c1ccc(C#N)cc1,cell-free assay,,competition with immobilised ligand,1 µM,remaining binding,88%
Cn1cc(-c2cc(F)cc(N3CCn4c(cc5c4CCCC5)C3=O)c2CO)cc(Nc2ccc(N3CCN(C4COC4)CC3)cn2)c1=O,enzyme activity,inhibitor,,0.1 µM,inhibition,3%
Cc1nn(C)cc1-c1nc2c(N3CCN(Cc4ccc(Cl)cc4)CC3)c(Cl)cnc2[nH]1,binding,,competition with immobilised ligand,1 µM,remaining binding,84%
CC(C)(C)c1cc(C=C(C#N)C#N)cc(Br)c1O,enzyme activity,inhibitor,,0.5 µM,remaining activity,96.4%
Cn1cc(-c2cccc(N3CCc4c(sc5c4CC(C)(C)C5)C3=O)c2CO)cc(Nc2ccncn2)c1=O,enzyme activity,inhibitor,,1 µM,inhibition,-6%
Nc1ncc(-c2nc(N3CCOCC3)nc(N3CCOCC3)n2)c(C(F)F)n1,binding,,competition with immobilised ligand,10 µM,remaining binding,80%
